According to ChEMBL document CHEMBL1124476, “1-(2-aminoethyl)-6-aryl-4H- [1,2,4]triazolo[4,3-a][1,4]benzodiazepines with diuretic and natriuretic activity” (J Med Chem, 1989):

Assays:
Rattus norvegicus [1] = experiment: Mean excretion of chloride in conscious rats at a dose of 10 mg/kg given orally; type: ADME, organism-based; set-up: dose 10 mg/kg, route oral; conditions: in vivo, po
Summary of the method: (§1)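 Secondary dose-response in male Sprague-Dawley rats (~160 g), fasted and hydrated as in the primary screen. Oral gavage at 0.3-100 mg/kg in 25 mL/kg saline/0.5% CMC, three cages of two rats per dose. Urine collected 5 h; Na, K, Cl, HCO3 measured. Values are mean excretion (mequiv), compared with controls at P < 0.05.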

Canis familiaris [2] = experiment: Effect of compound on urinary volume before infusion with 10 mg/kg/hr fose into renal artery of anesthetized dogs; type: ADME, organism-based, Canis lupus familiaris, Urine; conditions: dog, in vivo
Summary of the method: (§2)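 Anesthetized dogs; drug added to saline pumped at 0.3 mL/min through a needle into one renal artery, contralateral kidney as control. 10 mg/kg per h, with 30-60 min stabilization first. Urine volume and GFR (inulin clearance) taken before and after infusion; means ± SEM in mL/min, N = 5, P < 0.05.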

Rattus norvegicus [3] = experiment: Mean excretion of potassium in conscious rats at a dose of 0.3 mg/kg given orally; type: ADME, organism-based; set-up: dose 0.3 mg/kg, route oral; conditions: in vivo, po; summary of the method: as §1
Rattus norvegicus [4] = organism: Rattus norvegicus; experiment: […]; type: ADME, organism-based, Urine; set-up: dose 1 mg/kg, route oral; conditions: in vivo, po, 1 mg/kg
Summary of the method: (§3)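 Dose-response test in male Sprague-Dawley rats of about 160 g, fasted 24 h, with water withheld 1½ h before and during the test. Each rat got a single gavage of 25 mL/kg 0.9% saline with 0.5% carboxymethylcellulose carrying the agent (0.3–100 mg/kg range). Rats were housed two per metabolism cage, and urine was collected for 5 h. Mean urine volume (mL) was compared with controls (P < 0.05).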

Rattus norvegicus [5] = experiment: Mean excretion of chloride in conscious rats at a dose of 30 mg/kg given orally; type: ADME, organism-based; set-up: dose 30 mg/kg, route oral; conditions: in vivo, po; summary of the method: as §1
Rattus norvegicus [6] = experiment: Mean excretion of […] in conscious rats at a dose of 1.0 mg/kg given orally; type: ADME, organism-based; set-up: dose 1 mg/kg, route oral; conditions: in vivo, po
Summary of the method: (§4)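 Male Sprague-Dawley rats, about 160 g, fasted 24 h and water withheld 1 1/2 h beforehand; food and water withheld during the test. Dosing by gavage with 25 mL/kg 0.9% saline containing 0.5% (carboxymethyl)cellulose, agent dissolved or suspended. Three cages of two rats each per dose, held in metabolism cages. Urine collected over 5 h. Volume given in mL, Na+ in mequiv. Significance versus control at P < 0.05.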

Rattus norvegicus [7] = experiment: Mean excretion of potassium in conscious rats at a dose of 10 mg/kg given orally; type: ADME, organism-based; set-up: dose 10 mg/kg, route oral; conditions: in vivo, po; summary of the method: as §1
Rattus norvegicus [8] = experiment: Mean excretion of potassium in conscious rats at a dose of 3.0 mg/kg given orally; type: ADME, organism-based; set-up: dose 3 mg/kg, route oral; conditions: in vivo, po; summary of the method: as §1
Rattus norvegicus [9] = experiment: Mean excretion of Cl- in conscious rats at a dose of 0.3 mg/kg given orally; type: ADME, organism-based, Urine; set-up: dose 0.3 mg/kg, route oral; conditions: in vivo, po; summary of the method: as §3
Rattus norvegicus [10] = organism: Rattus norvegicus; experiment: […]; type: ADME, organism-based, Urine; set-up: dose 0.3 mg/kg, route oral; conditions: in vivo, po, 0.3 mg/kg; summary of the method: as §3
Canis familiaris [11] = experiment: Effect of compound on glomerular filtration rate before infusion with 10 mg/kg/hr fose into renal artery of anesthetized dogs; type: ADME, organism-based, Canis lupus familiaris; conditions: dog, in vivo; summary of the method: as §2
Rattus norvegicus [12] = organism: Rattus norvegicus; experiment: […]; type: ADME, organism-based, Urine; set-up: dose 100 mg/kg, route oral; conditions: in vivo, po, 100 mg/kg; summary of the method: as §4
Canis familiaris [13] = experiment: Effect of compound on glomerular filtration rate after infusion with 10 mg/kg/hr fose into renal artery of anesthetized dogs; type: ADME, organism-based, Canis lupus familiaris; conditions: dog, in vivo; summary of the method: as §2
Rattus norvegicus [14] = experiment: Mean excretion of sodium in conscious rats at a dose of 100 mg/kg given orally; type: ADME, organism-based; set-up: dose 100 mg/kg, route oral; conditions: in vivo, po; summary of the method: as §4
Rattus norvegicus [15] = experiment: Mean excretion of sodium in conscious rats at a dose of 3.0 mg/kg given orally; type: ADME, organism-based; set-up: dose 3 mg/kg, route oral; conditions: in vivo, po; summary of the method: as §4
Rattus norvegicus [16] = experiment: Mean excretion of chloride in conscious rats at a dose of 100 mg/kg given orally; type: ADME, organism-based; set-up: dose 100 mg/kg, route oral; conditions: in vivo, po; summary of the method: as §1
Rattus norvegicus [17] = organism: Rattus norvegicus; experiment: […]; type: ADME, organism-based, Urine; set-up: dose 3 mg/kg, route oral; conditions: in vivo, po, 3 mg/kg; summary of the method: as §4
Rattus norvegicus [18] = experiment: Mean excretion of potassium in conscious rats at a dose of 1.0 mg/kg given orally; type: ADME, organism-based; set-up: dose 1 mg/kg, route oral; conditions: in vivo, po; summary of the method: as §1
Rattus norvegicus [19] = experiment: Mean excretion of potassium in conscious rats at a dose of 30 mg/kg given orally; type: ADME, organism-based; set-up: dose 30 mg/kg, route oral; conditions: in vivo, po; summary of the method: as §1
[20] = Diuretic activity at 40 mg/kg (screening dose-90.5 umol/kg) in […] in a one stage experiment; T/C = urine vol of treated rats / urine vol of control rats; type: functional
Summary of the method: (§5)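 40 mg/kg given by gavage in 25 mL/kg 0.9% saline with 0.5% (carboxymethyl)cellulose. Four rats per agent, two per metabolism cage; 20 controls; 5 h urine. T/C = treated/control urine volume. Stage-1 T/C of 1.66 or more leads to stage 2; product T/C1·T/C2 of 3.34 or more counts as active.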

Rattus norvegicus [21] = experiment: Mean excretion of potassium in conscious rats at a dose of 100 mg/kg given orally; type: ADME, organism-based; set-up: dose 100 mg/kg, route oral; conditions: in vivo, po; summary of the method: as §1
Rattus norvegicus [22] = experiment: Mean excretion of chloride in conscious rats at a dose of 1.0 mg/kg given orally; type: ADME, organism-based; set-up: dose 1 mg/kg, route oral; conditions: in vivo, po; summary of the method: as §1
Rattus norvegicus [23] = experiment: Mean excretion of chloride in conscious rats at a dose of 3.0 mg/kg given orally; type: ADME, organism-based; set-up: dose 3 mg/kg, route oral; conditions: in vivo, po; summary of the method: as §1
Rattus norvegicus [24] = experiment: Mean excretion of sodium in conscious rats at a dose of 30 mg/kg given orally; type: ADME, organism-based; set-up: dose 30 mg/kg, route oral; conditions: in vivo, po; summary of the method: as §4
Canis familiaris [25] = experiment: Effect of compound on urinary volume after infusion with 10 mg/kg/hr fose into renal artery of anesthetized dogs; type: ADME, organism-based, Canis lupus familiaris, Urine; conditions: dog, in vivo; summary of the method: as §2
Rattus norvegicus [26] = experiment: Mean excretion of sodium in conscious rats at a dose of 10 mg/kg given orally; type: ADME, organism-based; set-up: dose 10 mg/kg, route oral; conditions: in vivo, po; summary of the method: as §4
Rattus norvegicus [27] = organism: Rattus norvegicus; experiment: […]; type: ADME, organism-based, Urine; set-up: dose 10 mg/kg, route oral; conditions: in vivo, po, 10 mg/kg; summary of the method: as §4
[28] = Diuretic activity at 40 mg/kg (screening dose-90.5 umol/kg) in […] in a two stage experiment; T/C1.2 = urine vol of treated rats / urine vol of control rats; type: functional; summary of the method: as §5
Rattus norvegicus [29] = experiment: Mean excretion of sodium in conscious rats at a dose of 0.3 mg/kg given orally; type: ADME, organism-based; set-up: dose 0.3 mg/kg, route oral; conditions: in vivo, po; summary of the method: as §4
Rattus norvegicus [30] = organism: Rattus norvegicus; experiment: […]; type: ADME, organism-based, Urine; set-up: dose 30 mg/kg, route oral; conditions: in vivo, po, 30 mg/kg; summary of the method: as §4
[31] = Diuretic activity at 40 mg/kg (screening dose-82.2 umol/kg) in […] in a two stage experiment; T/C1.2 = urine vol of treated rats / urine vol of control rats; type: functional; summary of the method: as §5
[32] = Diuretic activity at 40 mg/kg (screening dose-82.2 umol/kg) in […] in a one stage experiment; T/C = urine vol of treated rats / urine vol of control rats; type: functional; summary of the method: as §5

Row | Structure (SMILES) | Mean excretion of Cl- (Rattus norvegicus [1]) [m equiv] | Mean excretion of K+ (Rattus norvegicus [3]) [m equiv] | Mean urine volume (Rattus norvegicus [4]) [mL] | Mean excretion of Cl- (Rattus norvegicus [5]) [m equiv] | Mean excretion of Na+ (Rattus norvegicus [6]) [m equiv] | Mean excretion of K+ (Rattus norvegicus [7]) [m equiv] | Mean excretion of K+ (Rattus norvegicus [8]) [m equiv] | Mean excretion of Cl- (Rattus norvegicus [9]) [m equiv] | Mean urine volume (Rattus norvegicus [10]) [mL] | Mean urine volume (Rattus norvegicus [12]) [mL] | Mean excretion of Na+ (Rattus norvegicus [14]) [m equiv] | Mean excretion of Na+ (Rattus norvegicus [15]) [m equiv] | Mean excretion of Cl- (Rattus norvegicus [16]) [m equiv] | Mean urine volume (Rattus norvegicus [17]) [mL] | Mean excretion of K+ (Rattus norvegicus [18]) [m equiv] | Mean excretion of K+ (Rattus norvegicus [19]) [m equiv] | Mean excretion of K+ (Rattus norvegicus [21]) [m equiv] | Mean excretion of Cl- (Rattus norvegicus [22]) [m equiv] | Mean excretion of Cl- (Rattus norvegicus [23]) [m equiv] | Mean excretion of Na+ (Rattus norvegicus [24]) [m equiv] | also measured
1 | CN(C)CC(c1ccccc1)c1nnc2n1-c1ccc(Cl)cc1C(c1ccccc1)=NC2 (stereo unspecified) | 1.16 | 0.25 | 4.47 | 1.72 | 0.81 | 0.22 | 0.22 | 0.73 | 4.15 | 9.54 | 1.51 | 0.82 | 1.26 | 5.36 | 0.25 | 0.27 | 0.27 | 0.81 | 0.89 | 1.8 | Urinary volume (Canis familiaris [2]): 0.2 mL/min; GFR (Canis familiaris [11]): 23 mL/min; GFR (Canis familiaris [13]): 18 mL/min; T/C 1 [20]: 2.1; Urinary volume (Canis familiaris [25]): 0.9 mL/min; Mean excretion of Na+ (Rattus norvegicus [26]): 1.15 m equiv; Mean urine volume (Rattus norvegicus [27]): 6.7 mL; T/C 1.2 [28]: 5.27; Mean excretion of Na+ (Rattus norvegicus [29]): 0.74 m equiv; Mean urine volume (Rattus norvegicus [30]): 12 mL
2 | CN(C)CC(c1ccccc1)c1nnc2n1-c1ccc(Br)cc1C(c1ccccc1)=NC2 (stereo unspecified) | 0.78 | 0.24 | 3.59 | 1.16 | 0.64 | 0.17 | 0.17 | 0.72 | 4.29 | 7.74 | 1.16 | 0.53 | 1.01 | 3.4 | 0.21 | 0.17 | 0.15 | 0.62 | 0.6 | 1.18 | T/C 1.2 [31]: 4.73; T/C 1 [32]: 2.17; Mean excretion of Na+ (Rattus norvegicus [26]): 0.74 m equiv; Mean urine volume (Rattus norvegicus [27]): 5.1 mL; Mean excretion of Na+ (Rattus norvegicus [29]): 0.63 m equiv; Mean urine volume (Rattus norvegicus [30]): 8.5 mL
